The source made the active and inactive calls. The rule behind the calls is not given here.
Experiments:
[1] = system: HT-29; experiment: Induction of apoptosis in human HT-29 cells assessed as upregulation of caspase 8 activity at IC90 concentration after 24 hrs; format: functional, cell-based
Summary of the method: (§1)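 HT-29 monolayers were kept in RPMI 1640 with 10 % heat-inactivated FBS and 1 % penicillin/streptomycin at 37°C in 5 % CO2. Cells were exposed to the test agent, and caspase-2, -3, -8 and -9 activities were measured after 2, 6 and 24 h.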

[2] = system: A2780; experiment: Cytotoxicity against human A2780 cells after 96 hrs by SRB colorimetric assay; format: functional, cell-based; conditions: A2780, 96 h
Summary of the method: (§2)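 Cells kept as monolayers in RPMI 1640 with 10 % heat-inactivated FBS and 1 % penicillin/streptomycin, 37°C, 5 % CO2, seeded at optimal density. Exponentially growing cells exposed to compound for 96 h, fixed with 10 % TCA, stained with sulforhodamine B for 30 min, washed with 1 % acetic acid, bound dye dissolved in 10 mM Tris base, OD read at 570 nm. IC50 estimated from semi-log dose-response curves versus untreated controls.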

[3] = system: MCF7; experiment: Cytotoxicity against human MCF7 cells after 96 hrs by SRB colorimetric assay; format: functional, cell-based; conditions: MCF7, 96 h; summary of the method: as §2
[4] = Cytotoxicity against human A253 cells after 96 hrs by SRB colorimetric assay; format: functional, cell-based; conditions: A253, 96 h; summary of the method: as §2
[5] = system: HT-29; experiment: Cell cycle arrest in human HT-29 cells assessed as accumulation at G1 phase at IC90 concentration after 48 hrs using propidium iodide staining by flow cytometry; format: functional
Summary of the method: (§3)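 Exponentially growing cells were exposed to the IC90 concentration for 24 and 48 h. Cell-cycle phase distribution, including the sub-G1 apoptotic peak, was compared with untreated controls at each time.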

[6] = Cytotoxicity against human 518A2 cells after 96 hrs by SRB colorimetric assay; format: functional, cell-based; conditions: 518A2, 96 h; summary of the method: as §2
[7] = system: HT-29; experiment: Cytotoxicity against human HT-29 cells after 96 hrs by SRB colorimetric assay; format: functional, cell-based; conditions: HT-29, 96 h; summary of the method: as §2
[8] = system: A549; experiment: Cytotoxicity against human A549 cells after 96 hrs by SRB colorimetric assay; format: functional, cell-based; conditions: A549, 96 h; summary of the method: as §2
[9] = system: HT-29; experiment: Induction of apoptosis in human HT-29 cells assessed as upregulation of caspase 3 activity at IC90 concentration after 6 hrs; format: functional, cell-based; summary of the method: as §1
[10] = system: HT-29; experiment: Cell cycle arrest in human HT-29 cells assessed as accumulation at G2/M phase at IC90 concentration after 48 hrs using propidium iodide staining by flow cytometry; format: functional; summary of the method: as §3
[11] = system: HT-29; experiment: Induction of apoptosis in human HT-29 cells assessed as upregulation of caspase 2 activity at IC90 concentration after 6 hrs; format: functional, cell-based; summary of the method: as §1
[12] = system: HT-29; experiment: Induction of apoptosis in human HT-29 cells assessed as programmed cell death at IC90 concentration after 24 hrs by trypan blue exclusion test; format: functional, cell-based
Summary of the method: (§4)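 RPMI 1640 cultures (10 % heat-inactivated FBS, 37°C, 5 % CO2) were exposed to the IC90 concentration for 24 h. For trypan blue exclusion, cells excluding the dye were scored as viable or early apoptotic and blue cells as necrotic. DNA was run on agarose gels, where internucleosomal laddering (180 bp multiples) indicates apoptosis and a smear indicates necrosis.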

[13] = system: HT-29; experiment: Induction of apoptosis in human HT-29 cells at IC90 concentration after 48 hrs using annexin V and propidium iodide staining by FACS analysis relative to control; format: functional
[14] = system: HT-29; experiment: Induction of apoptosis in human HT-29 cells assessed as upregulation of caspase 2 activity at IC90 concentration after 24 hrs; format: functional, cell-based; summary of the method: as §1
[15] = system: HT-29; experiment: Induction of apoptosis in human HT-29 cells assessed as upregulation of caspase 8 activity at IC90 concentration after 6 hrs; format: functional, cell-based; summary of the method: as §1
[16] = system: HT-29; experiment: Induction of apoptosis in human HT-29 cells assessed as upregulation of caspase 9 activity at IC90 concentration after 6 hrs; format: functional, cell-based; summary of the method: as §1
[17] = system: HT-29; experiment: Cell cycle arrest in human HT-29 cells assessed as accumulation at subG1 phase at IC90 concentration after 48 hrs using propidium iodide staining by flow cytometry; format: functional; summary of the method: as §3
[18] = system: HT-29; experiment: Induction of apoptosis in human HT-29 cells assessed as upregulation of caspase 2 activity at IC90 concentration after 2 hrs; format: functional, cell-based; summary of the method: as §1
[19] = system: HT-29; experiment: Induction of apoptosis in human HT-29 cells assessed as DNA fragmentation at IC90 concentration after 24 hrs using ethidium bromide staining by DNA gel electrophoresis; format: functional, cell-based; summary of the method: as §4
[20] = system: HT-29; experiment: Cell cycle arrest in human HT-29 cells assessed as accumulation at S phase at IC90 concentration after 48 hrs using propidium iodide staining by flow cytometry; format: functional; summary of the method: as §3
[21] = system: SW-1736; experiment: Cytotoxicity against human SW1736 cells after 96 hrs by SRB colorimetric assay; format: functional, cell-based; conditions: SW-1736, 96 h; summary of the method: as §2
[22] = system: A-431; experiment: Cytotoxicity against human A431 cells after 96 hrs by SRB colorimetric assay; format: functional, cell-based; conditions: A-431, 96 h; summary of the method: as §2
[23] = system: HT-29; experiment: Induction of apoptosis in human HT-29 cells assessed as upregulation of caspase 9 activity at IC90 concentration after 24 hrs; format: functional, cell-based; summary of the method: as §1
[24] = system: HT-29; experiment: Induction of apoptosis in human HT-29 cells assessed as upregulation of caspase 9 activity at IC90 concentration after 2 hrs; format: functional, cell-based; summary of the method: as §1
[25] = system: HT-29; experiment: Cell cycle arrest in human HT-29 cells assessed as accumulation at G2/M phase at IC90 concentration after 24 hrs using propidium iodide staining by flow cytometry; format: functional; summary of the method: as §3
[26] = system: HT-29; experiment: Cell cycle arrest in human HT-29 cells assessed as accumulation at subG1 phase at IC90 concentration after 24 hrs using propidium iodide staining by flow cytometry; format: functional; summary of the method: as §3
[27] = system: HT-29; experiment: Induction of apoptosis in human HT-29 cells assessed as upregulation of caspase 3 activity at IC90 concentration after 2 hrs; format: functional, cell-based; summary of the method: as §1
[28] = system: HT-29; experiment: Cell cycle arrest in human HT-29 cells assessed as accumulation at G1 phase at IC90 concentration after 24 hrs using propidium iodide staining by flow cytometry; format: functional; summary of the method: as §3
[29] = system: HT-29; experiment: Cell cycle arrest in human HT-29 cells assessed as accumulation at S phase at IC90 concentration after 24 hrs using propidium iodide staining by flow cytometry; format: functional; summary of the method: as §3
[30] = system: HT-29; experiment: Induction of apoptosis in human HT-29 cells assessed as upregulation of caspase 3 activity at IC90 concentration after 24 hrs; format: functional, cell-based; summary of the method: as §1
[31] = system: HT-29; experiment: Induction of apoptosis in human HT-29 cells assessed as upregulation of caspase 8 activity at IC90 concentration after 2 hrs; format: functional, cell-based; summary of the method: as §1

C=C(C)[C@@H]1CC[C@]2(C(=O)OCC(N)(CO)CO)CC[C@]3(C)[C@H](CC[C@@H]4[C@@]5(C)CCC(=O)C(C)(C)[C@@H]5CC[C@]43C)[C@@H]12
Activity [1]: inactive | IC50 [2]: 10 µM | IC50 [3]: 10.6 µM | IC50 [4]: 10.5 µM | Activity [5]: inactive | IC50 [6]: 10.8 µM | IC50 [7]: 9.44 µM | IC50 [8]: 10.8 µM | Activity [9]: inactive | Activity [10]: inactive | Activity [11]: inactive | Activity [12]: Active | Activity [13]: 20% | Activity [14]: inactive | Activity [15]: inactive | Activity [16]: inactive | Activity [17]: inactive | Activity [18]: Active | Activity [19]: Active | Activity [20]: inactive | IC50 [21]: 10.1 µM | IC50 [22]: 10.1 µM | Activity [23]: inactive

C=C(C)[C@@H]1CC[C@]2(C(=O)O)CC[C@]3(C)[C@H](CC[C@@H]4[C@@]5(C)CC[C@H](O)C(C)(C)[C@@H]5CC[C@]43C)[C@@H]12
Activity [13]: Active | Activity [19]: Active

C=C(C)[C@@H]1CC[C@]2(C(=O)NC(CO)(CO)CO)CC[C@]3(C)[C@H](CC[C@@H]4[C@@]5(C)CC[C@H](OC(C)=O)C(C)(C)[C@@H]5CC[C@]43C)[C@@H]12
IC50 [2]: 10.1 µM | IC50 [3]: 29.4 µM | IC50 [4]: 29.5 µM | IC50 [6]: 29.6 µM | IC50 [7]: 10 µM | IC50 [8]: 30.5 µM | IC50 [21]: 10.2 µM | IC50 [22]: 10.3 µM

C=C(C)[C@@H]1CC[C@]2(C(=O)O)CC[C@]3(C)[C@H](CC[C@@H]4[C@@]5(C)CCC(=O)C(C)(C)[C@@H]5CC[C@]43C)[C@@H]12 [BETUNOLIC ACID]
IC50 [2]: 2.98 µM | IC50 [3]: 10.4 µM | IC50 [4]: 10.1 µM | IC50 [6]: 10.4 µM | IC50 [7]: 10 µM | IC50 [8]: 10.1 µM | IC50 [21]: 3.05 µM | IC50 [22]: 3.26 µM

C=C(C)[C@@H]1CC[C@]2(C(=O)O)CC[C@]3(C)[C@H](CC[C@@H]4[C@@]5(C)CC[C@H](OC(C)=O)C(C)(C)[C@@H]5CC[C@]43C)[C@@H]12
IC50 [2]: 19 µM | IC50 [3]: 11.1 µM | IC50 [4]: 11.8 µM | IC50 [6]: 4.65 µM | IC50 [7]: 16.1 µM | IC50 [8]: 6.73 µM | IC50 [21]: 7.3 µM | IC50 [22]: 10.7 µM

C=C(C)[C@@H]1CC[C@]2(C(=O)OCC(N)(CO)CO)CC[C@]3(C)[C@H](CC[C@@H]4[C@@]5(C)CC[C@H](O)C(C)(C)[C@@H]5CC[C@]43C)[C@@H]12
IC50 [2]: 3.46 µM | IC50 [3]: > 100 µM | IC50 [4]: > 100 µM | IC50 [6]: > 100 µM | IC50 [7]: 8.9 µM | IC50 [8]: > 100 µM | IC50 [21]: > 100 µM | IC50 [22]: 3.61 µM

C=C(C)[C@@H]1CC[C@]2(C(=O)OCC(N)(CO)CO)CC[C@]3(C)[C@H](CC[C@@H]4[C@@]5(C)CC[C@H](OC(C)=O)C(C)(C)[C@@H]5CC[C@]43C)[C@@H]12
Activity [1]: inactive | IC50 [2]: 3.62 µM | Activity [24]: inactive | IC50 [3]: 2.76 µM | Activity [25]: 16.39% | IC50 [4]: 2.02 µM | Activity [5]: 18.07% | IC50 [6]: 2.87 µM | Activity [26]: 25.11% | IC50 [7]: 2.45 µM | IC50 [8]: 3.44 µM | Activity [10]: 7.6% | Activity [11]: Active | Activity [12]: Active | Activity [13]: 20% | Activity [14]: inactive | Activity [27]: inactive | Activity [17]: 60.66% | Activity [18]: inactive | Activity [19]: Active | Activity [28]: 38.41% | Activity [29]: 19.83% | Activity [30]: inactive | Activity [20]: 13.85% | IC50 [21]: 3.73 µM | Activity [31]: inactive | IC50 [22]: 2.54 µM | Activity [23]: inactive

C=C(C)[C@@H]1CC[C@]2(C(=O)NC(CO)(CO)CO)CC[C@]3(C)[C@H](CC[C@@H]4[C@@]5(C)CC[C@H](O)C(C)(C)[C@@H]5CC[C@]43C)[C@@H]12
IC50 [2]: > 100 µM | IC50 [3]: > 100 µM | IC50 [4]: > 100 µM | IC50 [6]: > 100 µM | IC50 [7]: > 100 µM | IC50 [8]: > 100 µM | IC50 [21]: > 100 µM | IC50 [22]: > 100 µM

C=C(C)[C@@H]1CC[C@]2(C(=O)OCC(CO)CO)CC[C@]3(C)[C@H](CC[C@@H]4[C@@]5(C)CC[C@H](O)C(C)(C)[C@@H]5CC[C@]43C)[C@@H]12
IC50 [2]: > 100 µM | IC50 [3]: > 100 µM | IC50 [4]: > 100 µM | IC50 [6]: > 100 µM | IC50 [7]: > 100 µM | IC50 [8]: > 100 µM | IC50 [21]: > 100 µM | IC50 [22]: > 100 µM
